According to article PMC5552226 (EBioMedicine, 2017):

Legend:
[1] = Safety and tolerability; type: in vivo, human; conditions: IM 10 IU (17 μg); N = 16
How it was run: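 Healthy female volunteers in a single-centre, single-blind, fixed-sequence phase 1 study received a single IM dose of test compound, 10 IU, alongside inhaled dosing sessions. Adverse events and serious adverse events were recorded throughout the study. Spirometry, clinical laboratory tests, vital signs, ECG intervals, physical examination and cardiac telemetry were checked at set post-dose times. Follow-up visit 7–21 days after the last inhaled dose. Data were summarised descriptively.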

[2] = Plasma oxytocin pharmacokinetics, phase 1 single-dose study; type: in vivo, human
[3] = sublingual, male volunteers; ref De Groot et al., 1995; cited from earlier work
[4] = female, human, plasma, im, 10 IU

Molecule	AE that led to discontinuation of study drug or withdrawal from the study, number of subjects [1]	Deaths, number of AEs [1]	Deaths, number of subjects [1]	Headache (drug-related), number of AEs [1]	Led to discontinuation of study drug or withdrawal from the study, number of AEs [1]	Non-fatal SAEs, number of subjects [1]	subjects in whom plasma oxytocin remained quantifiable up to 4 h ([2]; IM 10 IU, LLQ 2 pg/mL)	AUC(0–3 h), adjusted geometric mean ([2]; IM 10 IU, plasma, mixed-effect model, PK population)	AUC(0-t) [2, 4]	Cmax [2, 4]	half-life [2, 4]	level at 0.5 h [2, 4]	tmax [2, 4]	tmax ([2]; following IM administration (10 IU), plasma)	absorption half-life [3]	bioavailability [3]	lag time [3]
CC[C@H](C)[C@@H]1NC(=O)[C@H](Cc2ccc(O)cc2)NC(=O)[C@@H](N)CSSC[C@@H](C(=O)N2CCC[C@H]2C(=O)N[C@@H](CC(C)C)C(=O)NCC(N)=O)NC(=O)[C@H](CC(N)=O)NC(=O)[C@H](CCC(N)=O)NC1=O [IM oxytocin, oxytocin]	0	0	0	1	0	0	5/16	0.12761 ng·h/mL	0.12 ng·h/mL	0.19 ng/mL	38.4 min	0.0822 ng/mL	10.2 min	~ 10 min			
oxytocin [sublingual oxytocin]															long absorption half-life	poor bioavailability	long lag time
